Screening results: PubChem, Broad Institute
The list is not random: actives were taken first. Their share in the collection is about 1.4%.
ERp5 inh: inhibitors of ERp5-driven insulin aggregation, primary screen, biochemical, turbidity, absorbance 650 nm, single point; Protein disulfide-isomerase A6 (Homo sapiens), Q15084; 90 min; inhibition, % at 9.99 µM; actives 0.05% (n = 350,000); AID 651711, 2012;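 active = mean replicate inhibition above about 25%, with every replicate also reaching it, limit read from the data, passing the limit was not always enough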
FN deposit inh: inhibitors of fibronectin matrix deposition, primary screen, AH1F cells, Alexa488-fibronectin fluorescence, plate reader; inhibition, % at 12.6 µM; actives 0.086% (n = 350,000); AH1F fibroblasts, overnight;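 active = mean inhibition across replicates of 30% or more, regardless of how many single replicates reach that level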;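 note: positive control wells lacked labelled fibronectin entirely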
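material = AH1F fibroblast monolayer depositing Alexa488-labelled fibronectin into matrix | amount = 10000 AH1F cells/well | buffer or medium = DMEM plus 2% serum, read in PBS | incubation = 1 h cell adhesion before compound, then overnight fibronectin incubation | detection = fluorescence at 485 nm excitation, 525 nm emission | evaluation = percent inhibition as loss of matrix-bound fibronectin fluorescence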
INS-1E GSIS act: GLuc luminescence reporter in INS-1E cells, primary screen for activators of glucose-dependent secretion of insulin; INS-1E GLuc reporter insulin secretion, 2-3 h; activation, % at 16.6 µM; actives 0.61% (n = 370,000); AID 743287, 2014;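 active = lowest replicate activation of at least 40%, so every replicate reaches that level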;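 note: 0% = median of neutral control wells and 100% = median of IBMX positive control wells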
PDI turbidity: inhibitors of human PDI, primary screen, biochemical, turbidity, single point, plate reader; actives 0.052% (n = 350,000); PDI insulin aggregation turbidity, A650, 90 min; AID 588391, 2011; inhibition, % at 10 µM; Protein disulfide-isomerase (Homo sapiens), P07237;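 active = mean inhibition across replicates of 30% or more, whatever share of single replicates reach that level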
Target sequence (P07237 whole entry, looked up): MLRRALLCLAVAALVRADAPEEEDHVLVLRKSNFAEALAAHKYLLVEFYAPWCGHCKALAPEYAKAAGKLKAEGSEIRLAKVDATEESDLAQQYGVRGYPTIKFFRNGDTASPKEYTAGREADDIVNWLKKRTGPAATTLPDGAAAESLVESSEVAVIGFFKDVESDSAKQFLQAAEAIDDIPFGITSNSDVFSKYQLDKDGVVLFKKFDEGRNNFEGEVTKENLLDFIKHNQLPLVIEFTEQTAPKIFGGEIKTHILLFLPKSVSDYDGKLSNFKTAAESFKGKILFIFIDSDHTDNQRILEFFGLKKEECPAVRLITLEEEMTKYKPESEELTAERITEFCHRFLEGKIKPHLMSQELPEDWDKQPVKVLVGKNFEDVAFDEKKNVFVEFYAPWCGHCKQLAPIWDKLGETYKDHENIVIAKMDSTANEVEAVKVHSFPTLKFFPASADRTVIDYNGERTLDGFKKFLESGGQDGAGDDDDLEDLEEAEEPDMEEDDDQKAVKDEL
HIV Env fusion: inhibitors of HIV-1 Env-driven cell-cell fusion, primary screen, HeLa-JRFL effector, CEM21 target cells, luciferase; inhibition, % at 12.3 µM; actives 1.1% (n = 360,000); AID 651610, 2012;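 active = mean replicate inhibition score of at least 50 and every replicate individually at or above 50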;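 note: 0% = plate neutral controls and 100% = maraviroc near 300 nM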
Active calls of the source: *; nt = no result shown; [ ] = dose if it differs, or a comment.

SMILES	ERp5 inh	FN deposit inh	INS-1E GSIS act	PDI turbidity	HIV Env fusion
CCCCC(CC)C(=O)Oc1ccc(O)c(C(C)(C)C)c1 (stereo not given)	-5	12	511*	-3	26
CCC(=O)N[C@H]1C=C[C@@H](CC(=O)NCc2ccc(OC)cc2)O[C@H]1CO	0	2	6	nt	-15[16.7 µM]
Cc1ccccc1CC1(C)C(=O)Nc2ccc(S(=O)(=O)NC3CCCCC3)cc21 (stereo not given)	12	-6	-45	-9	17
CO[C@H]1CN(C)C(=O)c2cc(NC(C)=O)ccc2OC[C@@H](C)N(Cc2nccs2)C[C@H]1C	-5	5	14	nt	70*[16.7 µM]
O=C([C@H]1O[C@@H](n2ccc(=O)[nH]c2=O)[C@H](O)[C@@H]1O)N1CCN(Cc2ccccn2)CC1	7	-2	11	nt	57*
COC(=O)c1cc(C)nc2c1C(=O)C(=O)C=C2N1CCOCC1	63*	-2	8	2	-1
COc1ccc(CCNC(=O)CCn2c(=O)c3cccn3c3cccnc32)cc1OC	2	0	65*	13	1
CO[C@@H]1CN(C)C(=O)c2cc(NC(=O)CC(F)(F)F)ccc2OC[C@@H](C)N(C(=O)C2CCCC2)C[C@H]1C	1	-6	8	nt	nt
CCOc1cc(C(=O)OCC(=O)Nc2cc(C)on2)cc(OCC)c1OCC	nt	1	76*	-7	6
COc1ccc(Cl)cc1C(=O)CSc1nnnn1C1CCCC1	nt	nt	15	-3	nt
COCCNC(=O)C[C@H]1C[C@@H]2c3cc(NS(=O)(=O)c4ccc(F)cc4)ccc3O[C@@H]2[C@@H](CO)O1	nt	-9	-2	nt	15[16.7 µM]
C[C@H](CO)N1C[C@H](C)[C@@H](CN(C)S(=O)(=O)c2ccccc2F)OCc2ccccc2-c2c(n(C)c3ccccc23)C1=O	-4	8	4	nt	39[16.7 µM]
N#Cc1c(-c2ccccc2)ccn(Cc2ccc(Cl)cc2)c1=O	nt	nt	nt	5	nt
COCCn1c(C)cc(C(=O)CSc2nnc(C)s2)c1C	nt	2	nt	2	63*
C[C@H](CO)N1C[C@H](C)[C@@H](CN(C)Cc2ccc(Cl)c(Cl)c2)OCCCC[C@H](C)Oc2ccc(NC(=O)Cc3ccccc3)cc2C1=O	-1	nt	-14	nt	-9[16.7 µM]
COc1cc2c(cc1OC)/C(=C/c1ccc(Cl)cc1)C(=O)OC2	nt	0	62*	-7	14
CC(=O)N(C)C[C@@H]1Oc2ncc(C#Cc3ccccc3)cc2C(=O)N([C@@H](C)CO)C[C@@H]1C	-2	nt	35	nt	9[16.7 µM]
O=C(/C=C/c1ccc(N2CCCCC2)c([N+](=O)[O-])c1)c1ccc(O)cc1	-1	1	-3	85*	-24
Cn1nc(C(C)(C)C)cc1NC(=O)C1(C)CCN1C(=O)Cc1ccc(-c2ccccc2)cc1 (stereo not given)	-4	-1	-32	7	62*
CCc1nc(N)nc2c1C(=O)CC(C)(C)C2	3	nt	70*	-8	nt
Cc1cc2[nH]c(=S)[nH]c2cc1C	3	8	5	5	-274
O=C(c1ccccc1F)N1C[C@H]2[C@@H](c3ccccc31)[C@@H](CO)N2CC1CCCCC1	7	nt	-8	nt	nt
Cc1cccc(C(=O)NCc2nnc(SCC(=O)N3CCN(c4ccccc4)CC3)n2C)c1	nt	7	9	6	16
CCN(C(=O)CCS(=O)(=O)c1cc2c(cc1Cl)NC(=O)CO2)c1ccccc1	1	-3	-2	nt	72*
N/C(=N\OC(=O)c1ccccc1Br)c1cccc([N+](=O)[O-])c1	-4	1	41*	18	-186
SMILES	ERp5 inh	FN deposit inh	INS-1E GSIS act	PDI turbidity	HIV Env fusion
Cc1ccc(CNc2nc(NCc3ccccc3)nc3ccsc23)c(C)c1	0	-6	196*	0	36
CCOc1ccc(CCNC(=O)COC(=O)COc2ccc(Br)cc2)cc1OCC	1	nt	69*	12	-6
O=[N+]([O-])c1cc(Cl)ccc1NCCNc1ncc(C(F)(F)F)cc1Cl	nt	nt	58*	0	nt
CCOC(=O)c1cnc2ccc(OCC)cc2c1N1CCN(c2ccccc2)CC1	nt	-10	71*	-5	12
COc1ccc(C#Cc2ccc([C@H]3[C@H](CO)N4CCCCN(Cc5ccccc5F)C[C@@H]34)cc2)cc1	-4	nt	18	nt	nt
O=C(Nc1cc(Br)ccc1O)c1cnn2c(C(F)F)cc(C3CC3)nc12	8	-2	12	1	12
C[C@@H]1CN([C@H](C)CO)C(=O)c2cc(-c3ccc(C#N)cc3)cnc2O[C@H]1CN(C)Cc1ccncc1	4	-1	-11	nt	-91[16.7 µM]
CO[C@@H]1CN(C)C(=O)c2ccc(NC(=O)c3ccc4c(c3)OCO4)cc2OC[C@@H](C)N(Cc2ccc3c(c2)OCO3)C[C@H]1C	-2	-4	3	nt	-17[16.7 µM]
Cc1ccc(S(=O)(=O)N2CCN(C(=O)Cc3ccc(S(=O)(=O)N4CCOCC4)s3)CC2)cc1	3	nt	-12	-2	38
COc1cccc(S(=O)(=O)N(C)C[C@@H]2Oc3cc(C4=CCCCC4)ccc3S(=O)(=O)N([C@@H](C)CO)C[C@@H]2C)c1	-9	nt	2	nt	55*[16.7 µM]
COc1cc(CN2CCC(Cc3ccccc3)CC2)cc([N+](=O)[O-])c1O	1	0	0	0	2
C[C@H](CO)N1C[C@H](C)[C@@H](CN(C)CC2CCCCC2)Oc2ccc(NC(=O)Nc3ccc(F)cc3)cc2C1=O	0	nt	12	nt	13[16.7 µM]
CCCCCN1C=CC(=C2C(=O)c3ccccc3C2=O)C=C1	-7	-6	29	5	72*
CCc1ccccc1NC(=O)c1cccc(NC(=O)/C=C/c2ccco2)c1	nt	10	-16	-1	8
O=C(CN1C(=O)NC(Cc2c[nH]c3ccccc23)C1=O)NCCc1ccccc1 (stereo not given)	3	2	103*	-4	-19
